Experiments:
[1] = molecular target: T1, ATP-dependent translocase ABCB1 (Homo sapiens, UniProt P08183); assay: Reversal of ABCB1-mediated multidrug resistance in human A2780/ADR cells assessed as resistance factor by measuring [GI50(resistant cell line without or with compound)/ GI50(sensitive cell line)] at 5 uM incubated for 72 hrs by MTT assay (reference value: 49); format: cell-based
In short: (§1)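 MDR reversal assay with daunorubicin at 10 nM–10 µM, alone or with test compound at 0.5, 1, 5 or 10 µM. Resistant cells were ABCB1-overexpressing A2780/ADR or MDCK II MDR1, with sensitive A2780 or MDCK II cells as comparators. Resistance factor = resistant GI50 / sensitive GI50. EC50 was derived from resistance factors versus modulator concentration. Values are from ≥3 experiments in duplicate ± SEM.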

[2] = molecular target: T2, Multidrug resistance-associated protein 1 (Homo sapiens, UniProt P33527); assay: (§2) Reversal of ABCC1 (unknown origin)-mediated multidrug resistance in MDCK2 cells co-expressing MRP1 (unknown origin) assessed as resistance factor by measuring [GI50(resistant cell line without or with compound)/ GI50(sensitive cell line)] at 0.5 uM incubated for 72 hrs by MTT assay (reference value: 7); format: cell-based
T2 sequence (P33527 whole entry): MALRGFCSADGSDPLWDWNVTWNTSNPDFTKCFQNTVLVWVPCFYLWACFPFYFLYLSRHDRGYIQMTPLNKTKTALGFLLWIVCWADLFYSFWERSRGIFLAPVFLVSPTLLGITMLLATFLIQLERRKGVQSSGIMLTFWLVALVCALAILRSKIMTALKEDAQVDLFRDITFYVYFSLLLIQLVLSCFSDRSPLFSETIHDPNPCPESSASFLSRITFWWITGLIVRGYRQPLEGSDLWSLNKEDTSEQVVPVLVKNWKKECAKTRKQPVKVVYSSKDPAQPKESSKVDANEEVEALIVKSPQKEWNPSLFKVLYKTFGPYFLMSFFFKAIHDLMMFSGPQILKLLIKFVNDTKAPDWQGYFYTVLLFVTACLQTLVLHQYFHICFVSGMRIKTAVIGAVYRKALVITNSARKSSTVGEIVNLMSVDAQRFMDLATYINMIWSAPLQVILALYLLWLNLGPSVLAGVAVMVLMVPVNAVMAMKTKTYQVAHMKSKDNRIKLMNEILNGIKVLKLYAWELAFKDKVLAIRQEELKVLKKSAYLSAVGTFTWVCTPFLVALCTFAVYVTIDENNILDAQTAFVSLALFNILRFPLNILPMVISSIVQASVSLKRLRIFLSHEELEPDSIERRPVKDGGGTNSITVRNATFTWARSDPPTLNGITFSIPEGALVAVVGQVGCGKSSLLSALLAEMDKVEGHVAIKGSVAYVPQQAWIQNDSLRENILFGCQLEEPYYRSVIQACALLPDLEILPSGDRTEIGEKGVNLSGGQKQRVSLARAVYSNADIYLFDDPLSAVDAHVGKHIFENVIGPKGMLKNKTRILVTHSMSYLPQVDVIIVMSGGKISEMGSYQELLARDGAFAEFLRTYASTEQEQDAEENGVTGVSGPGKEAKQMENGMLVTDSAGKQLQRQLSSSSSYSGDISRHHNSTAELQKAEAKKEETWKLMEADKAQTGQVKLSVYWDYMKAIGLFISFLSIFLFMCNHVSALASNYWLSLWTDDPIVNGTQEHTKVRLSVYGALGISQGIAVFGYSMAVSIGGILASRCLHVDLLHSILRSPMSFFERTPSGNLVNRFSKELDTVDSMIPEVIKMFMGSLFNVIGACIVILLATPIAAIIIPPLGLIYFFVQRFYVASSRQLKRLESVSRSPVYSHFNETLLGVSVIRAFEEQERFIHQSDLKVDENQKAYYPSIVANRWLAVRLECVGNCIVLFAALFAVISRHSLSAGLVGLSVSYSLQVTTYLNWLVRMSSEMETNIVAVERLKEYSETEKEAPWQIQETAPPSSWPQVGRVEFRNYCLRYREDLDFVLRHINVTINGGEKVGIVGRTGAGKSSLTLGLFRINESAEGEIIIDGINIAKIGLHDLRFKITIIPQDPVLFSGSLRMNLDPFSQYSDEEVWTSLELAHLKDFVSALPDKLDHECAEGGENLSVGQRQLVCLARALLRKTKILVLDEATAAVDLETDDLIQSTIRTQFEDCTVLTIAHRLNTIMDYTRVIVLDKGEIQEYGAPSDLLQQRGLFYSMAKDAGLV

[3] = molecular target: T1, ATP-dependent translocase ABCB1; assay: as §2, with “ABCB1” for “ABCC1”, “MDR1” for “MRP1”, “10” for “0.5”, “17)” for “7)”; format: cell-based; in short: as §1
ABCC1 (MRP1) = ABCC1 (MRP1) (Homo sapiens, UniProt P33527); assay: Inhibition of ABCC1 in human H69AR cells at 10 uM preincubated for 30 mins followed by calcein-AM addition measured at 60 secs time interval by fluorescence assay relative to control; format: cell-based; details: probe calcein-AM
Sequence of ABCC1 (MRP1) (P33527 whole entry): as above
In short: (§3)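 Calcein AM accumulation assay in H69AR small-cell lung cancer cells, which express only ABCC1. Inhibited efflux lets calcein AM build up intracellularly, where esterases cleave it to fluorescent calcein. The screen used 10 µM, scaled to a standard ABCC1 inhibitor at 10 µM as 100%. Hits reaching ≥20% inhibition (+SEM) went on to IC50 curves, constrained to that 100% maximum. Values are means of ≥3 independent experiments in duplicate ± SEM.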

ABCG2 (BCRP) = molecular target: T3, ABCG2 (BCRP) (Homo sapiens, UniProt Q9UNQ0); assay: Inhibition of ABCG2 (unknown origin) expressed in MDCK2 cells co-expressing BCRP (unknown origin) assessed as effect on pheophorbide A accumulation at 10 uM pre-incubated for 20 mins followed by pheophorbide A addition and measured after 120 mins by flow cytometric analysis relative to Ko143; format: cell-based; details: probe pheophorbide A
T3 sequence (Q9UNQ0 whole entry): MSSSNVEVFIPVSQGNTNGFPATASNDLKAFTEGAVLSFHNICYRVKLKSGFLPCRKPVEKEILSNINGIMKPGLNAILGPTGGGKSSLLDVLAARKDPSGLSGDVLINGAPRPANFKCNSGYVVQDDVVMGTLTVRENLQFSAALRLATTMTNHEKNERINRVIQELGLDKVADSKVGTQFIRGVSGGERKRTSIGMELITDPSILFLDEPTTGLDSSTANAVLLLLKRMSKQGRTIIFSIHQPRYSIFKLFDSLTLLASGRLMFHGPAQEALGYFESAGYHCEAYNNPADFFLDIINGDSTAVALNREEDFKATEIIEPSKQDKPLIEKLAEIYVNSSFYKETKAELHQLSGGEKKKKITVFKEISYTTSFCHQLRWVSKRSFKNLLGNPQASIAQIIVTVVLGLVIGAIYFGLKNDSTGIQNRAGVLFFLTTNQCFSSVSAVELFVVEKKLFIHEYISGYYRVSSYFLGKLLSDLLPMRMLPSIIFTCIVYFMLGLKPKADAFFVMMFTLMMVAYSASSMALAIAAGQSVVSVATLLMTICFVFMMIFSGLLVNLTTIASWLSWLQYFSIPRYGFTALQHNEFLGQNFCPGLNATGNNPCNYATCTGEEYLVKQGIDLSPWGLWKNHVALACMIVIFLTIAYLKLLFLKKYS
In short: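 Pheophorbide A accumulation assay in ABCG2-transfected MDCK II BCRP cells. Ko143 at 10 µM set 100% and no compound set 0%. Screening was at 10 µM; compounds reaching >20% (+SEM) got IC50 curves constrained to the Ko143 maximum at 10 µM. Values are reported as mean ± SEM.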

[4] = molecular target: T2, Multidrug resistance-associated protein 1; assay: as §2, with “5” for “0.5”; format: cell-based
[5] = molecular target: T2, Multidrug resistance-associated protein 1; assay: Inhibition of ABCC1 in human H69AR cells preincubated for 30 mins followed by calcein-AM addition measured at 60 secs time interval by fluorescence assay; format: cell-based; in short: as §3
[6] = molecular target: T1, ATP-dependent translocase ABCB1; assay: as §2, with “ABCB1” for “ABCC1”, “MDR1” for “MRP1”, “17)” for “7)”; format: cell-based; in short: as §1
[7] = molecular target: T4, Broad substrate specificity ATP-binding cassette transporter ABCG2 (Homo sapiens, UniProt Q9UNQ0); assay: Reversal of ABCG2-mediated multidrug resistance in human MCF-7/MX cells assessed as resistance factor by measuring [GI50(resistant cell line without or with compound)/ GI50(sensitive cell line)] at 5 uM incubated for 72 hrs by MTT assay (reference value: 789); format: cell-based
T4 sequence (Q9UNQ0 whole entry): T3 sequence (Q9UNQ0 whole entry)

[8] = molecular target: T2, Multidrug resistance-associated protein 1; assay: Competitive inhibition of ABCC1-mediated calcein-AM transport in human H69AR cells at 0.316 to 1.78 uM by Lineweaver-Burk plot analysis; format: cell-based
In short: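 Kinetic study of calcein AM transport by Lineweaver-Burk analysis. ABCC1 was studied in H69AR cells with calcein AM at 0.25, 0.3, 0.45, 0.6 and 0.8 µM and inhibitor at 0.316, 0.562, 1.00 and 1.78 µM plus a zero control. ABCB1 was studied in A2780/ADR cells with calcein AM at 0.2–0.8 µM and inhibitor at 0.056, 0.100, 0.178 and 0.316 µM plus a zero control.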

[9] = molecular target: T1, ATP-dependent translocase ABCB1; assay: Reversal of ABCB1-mediated multidrug resistance in human A2780/ADR cells assessed as resistance factor by measuring [GI50(resistant cell line without or with compound)/ GI50(sensitive cell line)] at 1 uM incubated for 72 hrs by MTT assay (reference value: 49); format: cell-based; in short: as §1
[10] = molecular target: T4, Broad substrate specificity ATP-binding cassette transporter ABCG2; assay: Non-competitive inhibition of ABCG2 (unknown origin)-mediated pheophorbide A transport in MDCK2 cells co-expressing BCRP (unknown origin) at 0.178 to 1 uM by Lineweaver-Burk plot analysis; format: cell-based
In short: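 Lineweaver-Burk kinetics of ABCG2-mediated pheophorbide A transport in transfected MDCK II BCRP cells. Pheophorbide A was used at 0.5, 0.6, 0.8, 1.0 and 1.5 µM. Inhibitor was used at 0.178, 0.316, 0.562 and 1.00 µM, with a zero-inhibitor control.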

[11] = Growth inhibition of MDCK2 cells incubated for 72 hrs by MTT assay; format: cell-based, Canis lupus familiaris, MDCK-II; details: dog
In short: (§4)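 MTT-based cytotoxicity assay giving GI50 of the compound alone in each listed parental, selected or transfected cell line.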

[12] = Growth inhibition of human MCF7 cells incubated for 72 hrs by MTT assay; format: cell-based; in short: as §4
ABCB1 (P-gp) = ABCB1 (P-gp) (Homo sapiens, UniProt P08183); assay: Inhibition of ABCB1 in human A2780/ADR cells at 10 uM preincubated for 30 mins followed by calcein AM addition and measured at 60 secs time interval by fluorescence assay relative to cyclosporine A; format: cell-based; details: probe calcein AM
Sequence of ABCB1 (P-gp) (P08183 whole entry): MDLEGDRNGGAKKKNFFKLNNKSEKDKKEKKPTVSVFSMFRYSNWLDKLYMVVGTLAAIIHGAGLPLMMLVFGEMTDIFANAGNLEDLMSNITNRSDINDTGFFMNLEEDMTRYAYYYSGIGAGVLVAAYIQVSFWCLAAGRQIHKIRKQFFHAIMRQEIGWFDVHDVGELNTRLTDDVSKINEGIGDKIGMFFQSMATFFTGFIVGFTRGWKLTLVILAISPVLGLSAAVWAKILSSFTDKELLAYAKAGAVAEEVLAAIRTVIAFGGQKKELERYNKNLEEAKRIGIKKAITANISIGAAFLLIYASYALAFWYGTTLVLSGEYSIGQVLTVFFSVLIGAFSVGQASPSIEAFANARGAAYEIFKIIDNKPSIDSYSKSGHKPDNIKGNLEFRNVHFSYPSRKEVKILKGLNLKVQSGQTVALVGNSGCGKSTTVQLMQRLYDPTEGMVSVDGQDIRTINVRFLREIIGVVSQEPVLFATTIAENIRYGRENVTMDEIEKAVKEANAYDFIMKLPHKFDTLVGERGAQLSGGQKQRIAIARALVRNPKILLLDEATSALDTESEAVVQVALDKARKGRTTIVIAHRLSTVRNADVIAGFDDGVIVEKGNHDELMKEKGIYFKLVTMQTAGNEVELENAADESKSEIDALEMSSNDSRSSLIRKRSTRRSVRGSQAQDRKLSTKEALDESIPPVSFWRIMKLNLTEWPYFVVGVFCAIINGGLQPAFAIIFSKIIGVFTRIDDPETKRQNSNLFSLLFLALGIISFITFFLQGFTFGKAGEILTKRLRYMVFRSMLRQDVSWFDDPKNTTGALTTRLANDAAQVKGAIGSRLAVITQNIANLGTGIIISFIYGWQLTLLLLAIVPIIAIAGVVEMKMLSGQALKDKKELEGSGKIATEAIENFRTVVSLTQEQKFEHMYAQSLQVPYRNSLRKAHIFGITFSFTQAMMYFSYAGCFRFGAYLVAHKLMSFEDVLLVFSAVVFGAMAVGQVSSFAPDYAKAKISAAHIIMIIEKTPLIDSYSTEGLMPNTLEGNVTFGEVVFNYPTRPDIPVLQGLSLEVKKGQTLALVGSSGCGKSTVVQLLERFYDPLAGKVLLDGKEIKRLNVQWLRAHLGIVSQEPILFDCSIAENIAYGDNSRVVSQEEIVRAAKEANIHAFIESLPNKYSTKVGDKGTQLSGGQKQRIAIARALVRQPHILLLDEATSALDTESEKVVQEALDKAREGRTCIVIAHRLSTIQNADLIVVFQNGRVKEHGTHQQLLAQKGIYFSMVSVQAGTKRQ

T1 sequence (P08183 whole entry): as above

RatioGI50 [1]: 6.3 | RatioGI50 [2]: 4.7 | RatioGI50 [3]: 0.5 | inhibition at 1 min, 10 µM (ABCC1 (MRP1)): ≥ 20% | inhibition at 2 h, 10 µM (ABCG2 (BCRP)): ≥ 20% | RatioGI50 [4]: 2.2 | IC50 [5]: 5.04 µM | RatioGI50 [6]: 7.1 | RatioGI50 [7]: 179 | inhibition (INH) [8]: Active | RatioGI50 [9]: 20 | inhibition (INH) [10]: Active | inhibition at 1 min, 10 µM (ABCB1 (P-gp)): ≥ 20%
Structure (SMILES): CC1CCc2c(sc3nc(-c4cccnc4)nc(N4CCN(C(C(N)=O)c5ccccc5)CC4)c23)C1 (stereo not given)
GI50 at 72 h [11]: 27 µM | GI50 at 72 h [12]: 57.8 µM
